For experiment [1], the species on record is Rattus norvegicus. The experiment is described as follows: Compound was evaluated at 10 uM for its ability to initiate (gate) a current in the absence of GABA in cultured postnatal rat hippocampal neurons. Format: functional. Also on record: unit not given here. A digest of the protocol:
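Whole-cell voltage clamp of cultured postnatal rat hippocampal neurons at -60 mV. Compound at 10 µM was applied without GABA by pressure ejection (500 ms, 10-20 psi) from a pipet within 5 µm. CsCl-based pipet solution, pH 7.3. DMSO final <0.2%. Peak directly gated current is expressed relative to the same cell's response to 2 µM GABA alone. Mean ± SEM, N cells.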

For experiment [2], the species on record is Rattus norvegicus. The experiment is described as follows: Compound was evaluated at 10 uM GABA-mediated current in cultured postnatal rat hippocampal neurons. Format: functional. In short, it runs like this:
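Whole-cell voltage clamp of cultured postnatal rat hippocampal neurons held at -60 mV. Compound at 10 µM was co-applied with 2 µM GABA by pressure ejection (500 ms jet, 10-20 psi) from a pipet within 5 µm of the cell. Pipet solution was CsCl-based, pH 7.3. DMSO final <0.2%. Current is given as % of 2 µM GABA alone (100% = no change). Mean ± SEM, N cells.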

In the case of `CC(=O)[C@H]1CC[C@H]2[C@@H]3CC[C@H]4C[C@H](O)CC[C@]4(C)[C@H]3CC[C@]12C` [BREXANOLONE], in experiment [1], the Gated current came to 26. The same compound displayed a Potentation in experiment [2] of 1111.

Consider `CC(=O)[C@H]1CC[C@H]2[C@@H]3CC[C@]4(C)C[C@H](O)CC[C@@H]4[C@H]3CC[C@]12C`, for which, in experiment [1], the Gated current is reported as 12. In addition, in experiment [2], the Potentation is given as 652.

In experiment [1], `C[C@]12CC[C@@H](O)C[C@@H]1CC[C@@H]1[C@@H]2CC[C@]2(C)[C@@H](C#N)CC[C@@H]12` showed a Gated current of 32. The Potentation in experiment [2] is given as 1829.

In turn, `C[C@]12CC[C@H]3[C@@H](CCC4C[C@H](O)CC[C@@H]43)[C@@H]1CC[C@@H]2C#N` (stereo partly drawn) displayed a Gated current in experiment [1] of 42. This compound also had a Potentation in experiment [2] of 1721.

Consider `CC(=O)[C@H]1CC[C@H]2[C@@H]3CCC4(C)C[C@H](O)CC[C@]4(C)[C@H]3CC[C@]12C` (stereo partly drawn), for which, in experiment [1], the Gated current is reported as 3. In experiment [2], this compound displayed a Potentation of 294.

With `C[C@]12CC[C@@H]3[C@H](CC[C@]4(C)[C@@H](C#N)CC[C@@H]34)[C@H]1CC[C@@H](O)C2`, the Gated current in experiment [1] came to 28. This compound also had a Potentation in experiment [2] of 452.

In experiment [1], `CC(=O)[C@H]1CC[C@H]2[C@@H]3CC[C@@H]4C[C@H](O)CC[C@@H]4[C@H]3CC[C@]12C` registered a Gated current of 110. In experiment [2], this compound returned a Potentation of 754.

In the case of `C[C@]12CC[C@@H](O)C[C@H]1CC[C@@H]1[C@@H]2CC[C@]2(C)[C@@H](C#N)CC[C@@H]12`, the Gated current in experiment [1] is reported as 68. In addition, the Potentation in experiment [2] turned out to be 1297.

Consider `CC(=O)[C@H]1CC[C@H]2[C@@H]3CC[C@]4(C)C[C@H](O)CC[C@]4(C)[C@H]3CC[C@]12C`, for which the Gated current in experiment [1] was 24. This compound also came in with a Potentation in experiment [2] of 498.

In the case of `CC12CC[C@@H]3[C@H](CC[C@]4(C)[C@@H](C#N)CC[C@@H]34)[C@H]1CC[C@@H](O)C2` (stereo partly drawn), the Gated current in experiment [1] was determined as 0. In experiment [2], this compound gave a Potentation of 92.

`CC(=O)[C@H]1CC[C@H]2[C@@H]3CC[C@@H]4C[C@H](O)CC[C@]4(C)[C@H]3CC[C@]12C` [ELTANOLONE]: the Gated current in experiment [1] is 49. Further, the Potentation in experiment [2] is reported as 1023.

In experiment [1], `CC(=O)[C@H]1CC[C@H]2[C@@H]3CCC4C[C@H](O)CC[C@@H]4[C@H]3CC[C@]12C` (stereo partly drawn) yielded a Gated current of 46. In experiment [2], the Potentation is on record as 926.

Regarding `CC(=O)[C@H]1CC[C@H]2[C@@H]3CCC4(C)C[C@H](O)CC[C@@H]4[C@H]3CC[C@]12C` (stereo partly drawn), the Gated current in experiment [1] was 0. This compound gave a Potentation in experiment [2] of 110.

In experiment [1], `C[C@]12CC[C@H]3[C@@H](CC[C@@H]4C[C@H](O)CC[C@@H]43)[C@@H]1CC[C@@H]2C#N` returned a Gated current of 41. In experiment [2], this compound had a Potentation of 1823.
